Assay results taken from ChEMBL document CHEMBL1153628, “HCV NS5B polymerase inhibitors 2: Synthesis and in vitro activity of (1,1-dioxo-2H-[1,2,4]benzothiadiazin-3-yl) azolo[1,5-a]pyridine and azolo[1,5-a]pyrimidine derivatives” (Bioorg Med Chem Lett, 2009).

Key:
[1] = Cytotoxicity against human HuH7 cells; type: cell-based, Huh-7
How it was run: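 Huh-7 cells stably carrying luc/neo ET replicon, grown in DMEM with 10% fetal calf serum, seeded at 5 × 10³ cells/well. DMSO serial dilutions were added ~24 h after plating (final DMSO 1%), with exposure for 46–50 h. Luminescence vs log concentration was fitted to a 4-parameter logistic to give EC50 and CC50.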

[2] = Inhibition of HCV isolate HC-J4 NS5B deltaC21 polymerase; design: species or system Hepatitis C virus isolate HC-J4
How it was run: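 Inhibitor was preincubated 5 min, then 250 nM 5′-biotin-rU₁₂ primer, poly-rA template, UTP and ³H-UTP were added (5% DMSO). After 2 h, SPA beads/EDTA stop, then CsCl for 1 h, then scintillation count. IC50 by 4-parameter logistic fit.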

Hepatitis C virus = assay: Antiviral activity against HCV 1b infected in human Huh7 cells after 46-50 hrs by luc/neo ET replicon assay; details: genotype 1b, Huh-7, 46-50 h

SMILES | IC50 [2] [nM] | EC50 (Hepatitis C virus) [nM] | CC50 [1] [nM]
CC(C)CCn1c(=O)c(C2=NS(=O)(=O)c3cc(NS(C)(=O)=O)ccc3N2)c(O)n2nc(C3CC3)cc12 | 9 | > 20000 | > 100000
CS(=O)(=O)Nc1ccc2c(c1)S(=O)(=O)N=C(c1c(O)n3nccc3n(CCc3ccc(F)cc3)c1=O)N2 | 18 | > 100000 | > 100000
CC(C)CC[C@]1(C)C(=O)C(C2=NS(=O)(=O)c3cc(NS(C)(=O)=O)ccc3N2)=C(O)c2cccn21 | 150 | 4900 | 170000
CC(C)CCn1c(=O)c(C2=NS(=O)(=O)c3cc(NS(C)(=O)=O)ccc3N2)c(O)n2ccnc12 | < 5 | 550 | > 1000
CC(C)CCC1(C)C(=O)C(C2=NS(=O)(=O)c3cc(NS(C)(=O)=O)ccc3N2)=C(O)c2cncn21 (centres undefined) | < 5 | 6600 | > 100000
CC(C)CCn1c(=O)c(C2=NS(=O)(=O)c3cc(NS(C)(=O)=O)ccc3N2)c(O)n2ncnc12 | < 5 | 6700 | > 100000

Now from value to compound, other results behind:

IC50 [2] [nM] | EC50 (Hepatitis C virus) [nM] | SMILES | CC50 [1] [nM]
< 5 | 1700 | Cc1cc2n(CCC(C)C)c(=O)c(C3=NS(=O)(=O)c4cc(NS(C)(=O)=O)ccc4N3)c(O)n2n1 | > 100000
< 5 | 550 | CC(C)CCn1c(=O)c(C2=NS(=O)(=O)c3cc(NS(C)(=O)=O)ccc3N2)c(O)n2nccc12 | > 100000
< 5 | 150 | CC(C)CC[C@@]1(C)C(=O)C(C2=NS(=O)(=O)c3cc(NS(C)(=O)=O)ccc3N2)=C(O)c2cccn21 | 19500
< 5 | 230 | CC(C)CCC1(C)C(=O)C(C2=NS(=O)(=O)c3cc(NS(C)(=O)=O)ccc3N2)=C(O)c2cccn21 (centres undefined) | > 100000
< 5 | 1100 | CC(C)CCC1(C)C(=O)C(C2=NS(=O)(=O)c3cc(NS(C)(=O)=O)ccc3N2)=C(O)c2ccnn21 (centres undefined) | > 100000
< 5 | 12000 | CS(=O)(=O)Nc1ccc2c(c1)S(=O)(=O)N=C(c1c(O)n3nccc3n(Cc3ccc(F)cc3)c1=O)N2 | > 100000
< 5 | 4000 | CS(=O)(=O)Nc1ccc2c(c1)S(=O)(=O)N=C(c1c(O)n3nccc3n(Cc3ccccc3)c1=O)N2 | > 100000
